Data reported in publication PMC4659352 (Molecular cancer therapeutics, 2014).
*1 amine or outer side, *2 acyl side, *3 side chain or, on linkers, in order; H or OH if unused. Where a SMILES comes first, the peptide text is derived from it. [ ]: non-standard residue; d: D form. γGlu = O=C(O)[C@H](CCC(=O)[*:2])N[*:1]

Legend:
[1] = system: primary and metastatic tumor models; conditions: intratumoral or systemic injection; ref [22], [23]; cited from earlier work
CWR22Rv1 xenografts = test: CWR22Rv1 subcutaneous xenograft therapy study; format: in vivo, mouse; conditions: 7 mg/kg tail vein at days 0, 3, 6, 9
LNCaP xenografts = test: LNCaP subcutaneous xenograft therapy study; format: in vivo, mouse
human red blood cells = test: Hemolysis assay with washed human red blood cells; format: cell-based; conditions: 1 µmol/L peptide, 2% v/v human RBC, 1 hour, 37°C
Summary of the method: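 Test compound was dissolved in DMSO and diluted in 1× PBS to 100, 10 and 1 µmol/L. It was incubated with washed human RBCs (2% v/v) for 1 hour at 37°C. RBCs in PBS alone served as zero lysis and 1% Triton X-100 as 100% lysis. Cells were pelleted and supernatant absorbance read at 540 nm, in triplicate.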

[2] = Solubility of the propeptides at dosing; format: physicochemical; conditions: dissolved in DMSO and diluted in sterile PBS, 5% v/v DMSO
healthy nude mice = test: Toxicity study in healthy nude mice; format: in vivo, mouse
PC3 = test: MTT cell viability assay, PC3; format: cell-based, human; conditions: PSMA-null PC3, standard culture conditions with 10% fetal bovine serum, 72 hours
Summary of the method: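 PC3 cells (about 3,000 per well) were kept in RPMI-1640 with 10% FBS, 1% pen/strep and 2 mmol/L L-glutamine at 37°C and 5% CO2. They were exposed to a concentration range of test compound for 72 hours. Viability was read by MTT, and IC50 was calculated.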

PSMA = PSMA (Homo sapiens, UniProt Q04609); test: Protease digestion with purified recombinant PSMA monitored by MALDI-TOF; format: biochemical
PC3 xenografts = conditions: PC3 (PSA-, PSMA-) xenograft, 7 mg/kg tail vein at days 0, 3, 6, 9
PSA = PSA substrate sequence used in PSA1 and PSA2; ref [27]; cited from earlier work
[3] = 7 mg/kg tail vein at days 0, 3, 6, 9

Chain of PSMA (Q04609 whole entry): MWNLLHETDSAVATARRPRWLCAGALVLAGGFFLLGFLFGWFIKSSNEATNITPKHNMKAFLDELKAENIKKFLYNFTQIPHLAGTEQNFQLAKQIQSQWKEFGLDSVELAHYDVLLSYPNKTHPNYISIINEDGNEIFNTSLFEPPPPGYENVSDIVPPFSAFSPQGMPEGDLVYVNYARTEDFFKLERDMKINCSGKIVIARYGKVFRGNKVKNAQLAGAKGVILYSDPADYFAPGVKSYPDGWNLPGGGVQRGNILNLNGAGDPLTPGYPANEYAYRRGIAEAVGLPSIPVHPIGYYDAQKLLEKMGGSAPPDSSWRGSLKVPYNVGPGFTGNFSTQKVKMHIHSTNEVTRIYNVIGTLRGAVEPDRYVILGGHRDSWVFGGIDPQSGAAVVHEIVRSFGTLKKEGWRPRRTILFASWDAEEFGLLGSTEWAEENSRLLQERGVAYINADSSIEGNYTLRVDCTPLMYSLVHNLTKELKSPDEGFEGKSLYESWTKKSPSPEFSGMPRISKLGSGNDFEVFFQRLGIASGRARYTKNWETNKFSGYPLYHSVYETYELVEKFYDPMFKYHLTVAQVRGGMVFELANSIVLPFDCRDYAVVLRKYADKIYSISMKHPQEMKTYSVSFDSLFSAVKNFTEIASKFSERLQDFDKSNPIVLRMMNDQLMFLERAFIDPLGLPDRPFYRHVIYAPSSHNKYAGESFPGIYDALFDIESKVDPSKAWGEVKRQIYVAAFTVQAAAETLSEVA

Compound: CC(C)C[C@H](NC(=O)[C@H](CC(C)C)NC(=O)[C@@H](CCCCN)NC(=O)[C@H](CC(C)C)NC(=O)[C@H](CC(C)C)NC(=O)[C@H](CCCCN)NC(=O)[C@@H](CCCCN)NC(=O)[C@@H](CC(C)C)NC(=O)[C@H](CC(C)C)NC(=O)[C@@H](CCCCN)NC(=O)[C@H](CCCCN)NC(=O)[C@H](CC(C)C)NC(=O)[C@@H](CC(C)C)NC(=O)[C@H](CCCCN)NC(=O)[C@@H](N)CC(C)C)C(N)=O [KLL, reference compound] (H-LK[dL]LK[dK]L[dL][dK]KLL[dK]LL-NH2)
- effect on tumor growth [1]: inhibit the growth of primary and metastatic tumor models
- tumor volume by day 28 relative to the γE-KLL arm (CWR22Rv1 xenografts): double the volume of the γE-KLL–treated arm
- tumor growth compared with the saline control at day 9 (LNCaP xenografts; [3]): Inhibition of tumor growth

Compound: H-LKLLKKLLKKLLKLLDDDDDDD-OH [KLL-D7-OH]
- hemolysis at 1 µmol/L (human red blood cells): minimal hemolysis

Compound: H-DDDDDDDLKLLKKLLKKLLKLL-NH2 [D7-KLL-NH2]
- hemolysis at 1 µmol/L (human red blood cells): little hemolytic activity

Compound: CC(C)C[C@H](NC(=O)[C@H](CC(C)C)NC(=O)[C@@H](CCCCN)NC(=O)[C@H](CC(C)C)NC(=O)[C@H](CC(C)C)NC(=O)[C@H](CCCCN)NC(=O)[C@@H](CCCCN)NC(=O)[C@@H](CC(C)C)NC(=O)[C@H](CC(C)C)NC(=O)[C@@H](CCCCN)NC(=O)[C@H](CCCCN)NC(=O)[C@H](CC(C)C)NC(=O)[C@@H](CC(C)C)NC(=O)[C@H](CCCCN)NC(=O)[C@@H](N)CC(C)C)C(=O)N[C@@H](CCC(=O)N[C@@H](CCC(=O)N[C@@H](CCC(=O)N[C@@H](CCC(=O)N[C@@H](CCC(=O)N[C@@H](CCC(=O)N[C@@H](CCC(=O)O)C(=O)O)C(=O)O)C(=O)O)C(=O)O)C(=O)O)C(=O)O)C(=O)O [γE-KLL] (H-LK[dL]LK[dK]L[dL][dK]KLL[dK]LL[γGlu][γGlu][γGlu][γGlu][γGlu][γGlu]E-OH; N-terminus assumed)
- dose above which solubility issues became apparent [2]: above 10 mg/kg
- toxicity in healthy nude mice (healthy nude mice): nontoxic
- Treated tumor/Control tumor (T/C) ratio at day 28 (CWR22Rv1 xenografts): 0.3
- toxicity in PC3 (PC3): no toxicity
- cleavage of the γ-linked glutamic acid inhibitory domain by PSMA (PSMA; 50 µg peptide, 5 µg PSMA, 4 hours, 37°C, pH 7.8, MALDI-TOF): Cleavage of γ-linked glutamic acid residues from the peptide sequence by PSMA was detected
- degradation by PSMA in the presence of EDTA (PSMA; PSMA with EDTA in the buffer, MALDI-TOF): no degradation
- therapeutic effect in PC3 tumors (PC3 xenografts): No therapeutic effect
- Treated tumor/Control tumor (T/C) ratio at day 28 (LNCaP xenografts; [3]): 0.3
- tumor growth compared with the saline control at day 9 (LNCaP xenografts; [3]): Inhibition of tumor growth
- tumor volume at day 28 (LNCaP xenografts; 7 mg/kg tail vein at days 0, 3, 6, 9, n = 10 mice): 220.3 ± 44.6 mm^3

Compound: SSKLQ [SSLQ, serine–serine–lysine–leucine–glutamine]
- kcat/km (PSA): 23.6 s^−1 (mol/L)^−1
